The source of these data is ChEMBL document CHEMBL4513216, “Probing the Open Global Health Chemical Diversity Library for Multistage-Active Starting Points for Next-Generation Antimalarials” (ACS Infect Dis, 2020).

A short description of this data set: Toxicity liver stage against HepG2, at 10uM. The following applies: human, HepG2-A16-CD81EGFP cells; read-out: INHIBITION
More on the design: test concentration 10 uM, cell line HepG2-A16-CD81EGFP. Format: cell-based. Put shortly:
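Uninfected HepG2-A16-CD81EGFP cells, 3 × 10^3 per well, 1536-well, plated on prespotted compound at 10 μM final, parasite-free screening media added to match infected plates; puromycin 10 μM positive, DMSO 0.5% negative; run in parallel with 48 h PbLuc assay at 37 °C, 5% CO2; viability by CellTiter-Glo luminescence, normalized to controls.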
`c1ccc(-c2nc(CNC3CCc4ncnn4C3)no2)cc1` (stereo not given): the cytotoxicity at 10 µM was -4.16%.
Consider `CN(Cc1cnn(C)c1)S(=O)(=O)N1CCCC1c1ccco1` (stereo not given), for which the cytotoxicity at 10 µM was -5.78%.
The same measure for `Cc1ccc(O)c(C(=O)N2CCCC(NC(=O)C(C)C)C2)c1` (stereo not given): -0.988%; for `CC(C)(CNC(=O)C(C)(C)c1ccccc1F)C(N)=O`: 6.38%; for `Cn1cccc1C(O)CNC(=O)COc1ccc(Cl)cc1Cl` (stereo not given): -1.23%.
The same measure for `Cc1nnc(NCc2cccnc2OCC(F)(F)F)c(C#N)c1C`: -7.77%; for `CCN(CC1CCOC1)C(=O)c1cc(F)ccc1N1CCN(C)CC1` (stereo not given): -7.68%; for `COCCNC(=O)Cn1c(-c2ccco2)cc2cccnc21`: -5.09%.
Consider `CC(CN1CCC2(CC1)c1nc[nH]c1CCN2S(C)(=O)=O)C(F)(F)F` (stereo not given), for which the cytotoxicity at 10 µM is -8.51%.
The same measure for `CC(C)N1CCC(N2CCN(C3CCC3)CC2CCO)CC1` (stereo not given): -12.5%; for `O=C(C1CNCCN1C(=O)CCc1cccnc1)N1CCOCC1` (stereo not given): 4.82%.
For `CCN(CC)C(CNC(=O)c1c(C)noc1C(C)C)c1ccsc1` (stereo not given) the value was -12.2%.
For the compound `COCCCC(=O)NC1(c2cccc(Br)c2)CC1`, the cytotoxicity at 10 µM stood at 2.11%.
In the case of `O=S(=O)(C1CC1)N1CC[C@@H]2[C@@H]1CCN2Cc1cccs1`, the cytotoxicity at 10 µM amounted to 5.77%.
As to `COc1c(F)cc(CN2CCC3(CC2)C(C(=O)O)CC(=O)N3C)cc1Cl` (stereo not given), the cytotoxicity at 10 µM turned out to be 5.13%.
Regarding `O=S(=O)(C1CC1)N1C[C@H]2CCC[C@@]2(COCc2ccccn2)C1`, the cytotoxicity at 10 µM was 10.6%.
For `CCc1nnsc1C(=O)NC1CCN(CCOc2ccc(Br)cc2)CC1` the value was -9.56%; for `N#Cc1cccc(S(=O)(=O)NC(=O)COCC(F)(F)F)c1`, -0.828%; for `COC(=O)C(C)Sc1nnnn1C1CCOCC1` (stereo not given), -10.5%.
On to `CCc1cc(N2C[C@H](C3CC3)[C@@H](N)C2)nc(N2CCOCC2)n1`, for which the cytotoxicity at 10 µM is -1.47%.
For `O=C([C@H]1C[C@H]2OCC[C@H]2N(CC2CCOCC2)C1)N1CCCCO1` the value was -73.9%; for `CCN1CCN(Cc2ccnc(-c3cccnc3)n2)CC1`, -5.23%; for `CC(C)N1CCN2C(=O)N(C3CCCCC3)C[C@H]2C1`, 1.2%.
The same measure for `COc1cc(C)nc(N2CCN(C(=O)CN(C)C(C)C)CC2)n1`: -14.6%; for `OCC1CCN(c2ccc(NCc3ccsc3)nc2)CC1`: 8.94%.
For `CCN(CC)C(=O)[C@@H]1C[C@H](NC(=O)c2ccn(C(C)(C)C)c2)CN1C` the value was -19.3%; for `COCCN1CCO[C@H]2[C@H](OCc3cccc(C)n3)CC[C@@H]21`, -1.01%; for `CC(NC(=O)Nc1cc(F)cc(F)c1)c1nc[nH]n1` (stereo not given), -4.02%.
With `CC(C)C(=O)N1CCCC12CCCN(C(=O)c1ccno1)C2` (stereo not given), the cytotoxicity at 10 µM was found to be 5.35%.
In the case of `Cc1ccc(OCCC(=O)N2CCC(c3nncn3C)CC2)c(C)c1`, the cytotoxicity at 10 µM is -6.27%.
Take `COc1ccc(NC(=O)N2CCC3(CC2)NC(=O)CC3C(=O)O)cc1Cl` (stereo not given): the cytotoxicity at 10 µM is -3.06%.
For `CC1CCN(c2ccc(C(=O)N3CCCC3c3ccc[nH]3)cn2)CC1` (stereo not given), the cytotoxicity at 10 µM stood at 2.84%.
For `Cc1c(CN2CCCC(C(=O)c3ccc(C(C)(C)C)cc3)C2)cnn1C` (stereo not given) the value was 10.4%.
Consider `CCOc1cccc(CNCc2ccc(NC(=O)NC(C)C)cc2)c1`, for which the cytotoxicity at 10 µM was -11.5%.
For the compound `CCOc1ccccc1OC1CCN(C(=O)c2cc[nH]n2)CC1`, the cytotoxicity at 10 µM is -4.53%.
As to `Cc1c[nH]c(CN2CCCCC2CCN(C)C)c(C)c1=O` (stereo not given), the cytotoxicity at 10 µM is -2.97%.
For `CC(C)CN1C[C@@H]2C[C@H](C(=O)N3CCCC3)[C@H](C1)O2` the value was 3.17%.
The same measure for `COc1ccc(CC(C)(O)CNC(=O)c2cccs2)cc1` (stereo not given): -4.69%.
In the case of `CCCNC(=O)c1cnc2n1CCCC2`, the cytotoxicity at 10 µM is -3.19%.
The same measure for `c1ccc(CN2CCOC3(COCCN(c4ncccn4)C3)C2)nc1` (stereo not given): 8.28%.
On to `O=C(c1cc(-c2cccs2)cs1)N1CCOCC1`, for which the cytotoxicity at 10 µM worked out at 5.01%.
For `O=C(c1ccoc1)N1CCOCC2(CCN(C3CCOCC3)C2)C1` (stereo not given) the value was -6.11%; for `COc1ccc(CCN)cc1-c1ccc(S(C)(=O)=O)cc1`, -6.23%; for `Cc1noc(-c2cccnc2N2CCOC(C)(c3cnn(C)c3)C2)n1` (stereo not given), 4.08%.
The same measure for `CN(CCN1CCCC1=O)CC(c1cccs1)N1CCOCC1` (stereo not given): 1.52%.
Consider `CCCc1nc(C)cc(N2CCNC(C(=O)Nc3ccc(C)nc3)C2)n1` (stereo not given), for which the cytotoxicity at 10 µM is -48.5%.
`O=C(CN1CCCCCC1)NCc1cccnc1Oc1ccccc1`: the cytotoxicity at 10 µM was -11.1%.
As for `Cc1noc([C@@]23CCO[C@@H]2CCN(C(=O)c2cc(C)on2)C3)n1`, the cytotoxicity at 10 µM was 10.9%.
With `O=C(c1ncoc1-c1ccco1)N1CCCN(c2ncccn2)CC1`, the cytotoxicity at 10 µM stood at 2.7%.
For `CC(C)C1CN(C(=O)c2cn3cc(Cl)cnc3n2)CCCN1CC1CC1` (stereo not given) the value was 3.46%; for `O=C(c1coc(COc2cccc(F)c2)n1)N1CC[C@H](O)[C@@H](O)C1`, -11%.
With `Cc1cnc(NC2CCc3c(ccc(=O)n3C)C2)nc1` (stereo not given), the cytotoxicity at 10 µM was -149%.
The same measure for `CSCC[C@@H](CO)n1ccnc1-c1ccc(C)o1`: 7.02%; for `Cc1nc(N(C)CCN(C)C)c2cnn(C)c2n1`: 4.63%; for `Cc1noc(C)c1CN1CC[C@H]2O[C@@H](C(=O)N3CCCC3)CC[C@H]21`: 3.35%.
For `CC(C)OCCC(=O)Nc1cc(C(=O)N(C)C(C)C)ccc1Cl` the value was -3.79%; for `c1ccc(-n2ccc(CN3CCCCC3Cn3cncn3)n2)cc1` (stereo not given), -7.85%.
The same measure for `CS(=O)(=O)NC[C@]12COC[C@H]1CN(C(=O)C1CC(F)(F)C1)C2`: -95.5%.
`Cc1oncc1C(=O)NCc1cc(=O)n2c(n1)CN(C)CCC2`: the cytotoxicity at 10 µM stood at 5.02%.
For `COc1ccc(F)c(CN2CCC(c3cc(O)nc(C)n3)C2)c1` (stereo not given) the value was 5.61%.
Take `CC(C)(NCC(=O)NC(=O)NC1CC1)c1ccc2c(c1)OCO2`: the cytotoxicity at 10 µM was -1.27%.
On to `O=C(C1CC1)N1CCc2c(ncnc2N2CCN3CCCC3C2)C1` (stereo not given), for which the cytotoxicity at 10 µM is -13.6%.
With `CC(C)S(=O)(=O)c1ccccc1C(=O)NCC1Cc2ccccc2O1` (stereo not given), the cytotoxicity at 10 µM amounted to 5.87%.
For `CCN(CC)C(=O)CN1CCc2c(nc(C3CCNCC3)nc2NC)C1` the value was 5.07%; for `Cc1ccc(N2CCC(NCc3cnc(C4CCC4)s3)CC2)nc1`, 6.75%.
The same measure for `COCCN1CCN(c2ccc3ccc(C(=O)NC4CC4)cn23)CC1`: -4.37%; for `O=C(C1CN(CC2CC2)CC12CCOCC2)N1CCOCC1` (stereo not given): 6.07%.
For `Cc1ccccc1OC1CCN(S(=O)(=O)c2c(C)n[nH]c2C)CC1` the value was 0.0656%.
As for `CC(=O)N(Cc1ncc(C)o1)C1CCN(CCOc2ccccc2)C1` (stereo not given), the cytotoxicity at 10 µM was 7.02%.
The same measure for `Cc1cccc(-c2nc(CN(Cc3cccs3)CC3CCCO3)no2)c1` (stereo not given): -3.01%.
For `CCn1c(N)nc2cc(C(=O)N3CCN(CC(F)(F)F)CC3)cnc21` the value was -2.03%.
As to `CC(Cn1cncn1)NCc1ccc2nonc2c1` (stereo not given), the cytotoxicity at 10 µM was 3.05%.
For `CC(=O)N1CCC2(CC1)c1ncc(-c3cccnc3)n1CCN2C` the value was -94%; for `O=C(c1ccc(S(=O)(=O)NC2CCC2)cc1)N1CC[C@H]2CNC[C@H]21`, -13.5%.
For `Cc1ccc(C2CN(CCS(=O)(=O)C(C)C)CCO2)c(C)c1` (stereo not given), the cytotoxicity at 10 µM was 8.25%.
As to `Cc1nn(C)cc1-c1cc(C(F)F)n2nc(CCC(=O)O)nc2n1`, the cytotoxicity at 10 µM was -5.44%.
Regarding `CSC(C)(C)CNC(=O)NCc1cccc(-n2cncn2)c1`, the cytotoxicity at 10 µM was -14.4%.
On to `CS(=O)(=O)N1CCc2ccc(=O)n(CC3CCOCC3)c2CC1`, for which the cytotoxicity at 10 µM was determined as 6.4%.
Turning to `Cc1cc(C)n(C2CCCN(C(=O)c3ccnc(N(C)C)c3)C2)n1` (stereo not given), the cytotoxicity at 10 µM worked out at 1.9%.
For `O=C(NCCN1CCOCC1)C(OC1CCCC1)c1ccccc1` (stereo not given) the value was -2.99%.
For `COCCNC(=O)[C@H]1CN(c2ncccn2)C[C@H]2OCC[C@@H]12` the value was -80.7%; for `CCn1ncc2c1C(COC)N(C(=O)CCc1ccccc1)CC2` (stereo not given), -96.8%.
For `Cc1ccc2c(c1)C1(CCNCC1)CN2C(=O)CN(C)C` the value was 0.513%; for `CCN1CCC(CNc2nccc(C)n2)(N(C)C)CC1`, -0.51%; for `CN1CCCC2(CC1)CCN(C(=O)CCc1ccccc1O)CC2`, -32.1%.
As for `O=C(O)c1cc(-c2cccnc2)cc(S(=O)(=O)N2CCCCCC2)c1`, the cytotoxicity at 10 µM was -2.88%.
Regarding `O=C(Cn1cnc2cc3c(cc21)OCCCO3)NCCc1ccccc1`, the cytotoxicity at 10 µM came to 7.57%.
For `CC(NC(=O)CCCOc1cccc(F)c1)c1ccncc1` (stereo not given), the cytotoxicity at 10 µM is -3.6%.
Consider `COc1ncc(-c2c(C#N)c(N)nc3c2CCc2[nH]ccc2-3)cn1`, for which the cytotoxicity at 10 µM turned out to be 6.47%.
With `CN1CCN(C(=O)c2[nH]nnc2Nc2ccccc2F)CC1`, the cytotoxicity at 10 µM amounted to 1.36%.
Take `CCn1c(C)cc(C(=O)N2CCC(Nc3cccnn3)CC2)c1C`: the cytotoxicity at 10 µM is 4.71%.
For the compound `Cc1ccc(OCc2occc2C(=O)N2CC[C@H](CO)[C@@H](O)C2)cc1`, the cytotoxicity at 10 µM came out at 14.3%.
As for `COc1ccccc1S(=O)(=O)N1CCC(Oc2cccnn2)CC1`, the cytotoxicity at 10 µM was -7.33%.
For `Cc1noc(C)c1CN1CC[C@H]2C[C@@H](c3nccs3)O[C@@H]2C1` the value was -5.33%; for `CCn1nc(C)c2nc(C)nc(NCCc3ccc(C)cc3)c21`, 50.9%.
